Measured values as given in ChEMBL document CHEMBL2331410, “Synthesis and Pharmacological Characterization of Two Novel, Brain Penetrating P2X7 Antagonists” (ACS Med Chem Lett, 2013).
Values after ≈ are worked out from the molar mass of the structure shown. Active and inactive are the calls of the source. The calls are words filed in the database; no cut-off is given here.

Assays:
Rattus norvegicus [1] = organism: Rattus norvegicus; test: Inhibition of rat nACHR at 1 uM relative to control
P2X purinoceptor 7 [2] = target: T1, P2X purinoceptor 7 (Homo sapiens, UniProt Q99572); test: Antagonist activity at P2X7 receptor in human PBMC assessed as inhibition of BzATP-induced IL1beta release incubated 30 mins prior to BzATP-challenge measured after 1.5 hrs by ELISA
T1 sequence (Q99572 whole entry): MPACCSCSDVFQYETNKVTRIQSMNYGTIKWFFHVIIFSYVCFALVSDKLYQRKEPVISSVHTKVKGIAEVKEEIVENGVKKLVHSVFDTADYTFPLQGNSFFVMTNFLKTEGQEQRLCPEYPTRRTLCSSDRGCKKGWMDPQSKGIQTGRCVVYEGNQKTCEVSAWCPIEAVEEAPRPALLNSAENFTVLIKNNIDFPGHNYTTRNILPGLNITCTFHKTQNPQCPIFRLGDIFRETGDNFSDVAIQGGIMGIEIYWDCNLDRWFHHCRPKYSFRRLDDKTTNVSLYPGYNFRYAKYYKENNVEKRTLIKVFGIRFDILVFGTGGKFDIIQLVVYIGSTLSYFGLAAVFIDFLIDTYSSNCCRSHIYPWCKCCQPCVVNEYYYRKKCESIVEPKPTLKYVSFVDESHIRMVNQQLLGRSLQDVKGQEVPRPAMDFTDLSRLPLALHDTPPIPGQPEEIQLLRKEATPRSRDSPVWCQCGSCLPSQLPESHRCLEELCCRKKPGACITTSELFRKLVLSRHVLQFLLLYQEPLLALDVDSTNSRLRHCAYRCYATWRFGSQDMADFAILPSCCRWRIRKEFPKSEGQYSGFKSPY

[3] = Apparent permeability from apical to basolateral side in human Caco2 cells at 1 uM after 60 mins by LC/MS/MS analysis; assay type: ADME, cell-based; conditions: Caco-2
[4] = Extraction ratio in rat liver microsomes at 1 uM by LC/MS/MS analysis; assay type: ADME, Microsome; conditions: read-out: ERH
[5] = target: T2, Sodium-dependent dopamine transporter (Homo sapiens, UniProt Q01959); test: Inhibition of human dopamine transporter
T2 sequence (Q01959 whole entry): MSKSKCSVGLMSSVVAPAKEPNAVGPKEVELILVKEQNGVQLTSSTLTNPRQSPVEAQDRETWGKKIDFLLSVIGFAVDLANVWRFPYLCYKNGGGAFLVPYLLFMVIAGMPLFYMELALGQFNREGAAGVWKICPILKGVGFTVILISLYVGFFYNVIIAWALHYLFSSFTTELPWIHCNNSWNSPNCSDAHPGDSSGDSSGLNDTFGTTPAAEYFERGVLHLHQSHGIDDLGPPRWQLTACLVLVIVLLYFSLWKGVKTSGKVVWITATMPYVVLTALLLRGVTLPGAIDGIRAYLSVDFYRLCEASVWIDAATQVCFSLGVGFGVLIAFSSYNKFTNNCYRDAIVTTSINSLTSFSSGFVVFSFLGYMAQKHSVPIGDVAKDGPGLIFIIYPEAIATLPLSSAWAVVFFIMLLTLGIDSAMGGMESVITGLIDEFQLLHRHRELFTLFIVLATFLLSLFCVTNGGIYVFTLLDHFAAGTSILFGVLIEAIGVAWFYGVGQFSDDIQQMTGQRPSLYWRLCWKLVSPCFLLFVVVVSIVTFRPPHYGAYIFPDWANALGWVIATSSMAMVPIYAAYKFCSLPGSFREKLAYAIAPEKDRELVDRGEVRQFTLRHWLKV

[6] = target: T3, Substance-K receptor (Homo sapiens) (UniProt P21452); test: Inhibition of human NK2 receptor at 1 uM relative to control
T3 sequence (whole entry): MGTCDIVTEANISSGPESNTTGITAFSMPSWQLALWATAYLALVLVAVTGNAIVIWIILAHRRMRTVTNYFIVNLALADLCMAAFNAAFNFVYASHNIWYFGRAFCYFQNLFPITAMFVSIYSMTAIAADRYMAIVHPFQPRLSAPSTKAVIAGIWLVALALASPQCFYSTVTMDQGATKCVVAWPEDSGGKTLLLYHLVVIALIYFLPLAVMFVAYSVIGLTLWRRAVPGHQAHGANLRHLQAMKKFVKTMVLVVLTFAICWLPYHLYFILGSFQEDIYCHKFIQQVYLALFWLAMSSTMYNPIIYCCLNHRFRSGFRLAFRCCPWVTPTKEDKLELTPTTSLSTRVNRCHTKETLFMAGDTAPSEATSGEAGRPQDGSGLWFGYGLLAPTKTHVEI

P2X purinoceptor 7 [7] = target: T4, P2X purinoceptor 7 (Rattus norvegicus, UniProt Q64663); test: Antagonist activity at rat P2X7 receptor assessed as inhibition of ATP-induced Ca2+ flux by FLIPR assay
T4 sequence (Q64663 whole entry): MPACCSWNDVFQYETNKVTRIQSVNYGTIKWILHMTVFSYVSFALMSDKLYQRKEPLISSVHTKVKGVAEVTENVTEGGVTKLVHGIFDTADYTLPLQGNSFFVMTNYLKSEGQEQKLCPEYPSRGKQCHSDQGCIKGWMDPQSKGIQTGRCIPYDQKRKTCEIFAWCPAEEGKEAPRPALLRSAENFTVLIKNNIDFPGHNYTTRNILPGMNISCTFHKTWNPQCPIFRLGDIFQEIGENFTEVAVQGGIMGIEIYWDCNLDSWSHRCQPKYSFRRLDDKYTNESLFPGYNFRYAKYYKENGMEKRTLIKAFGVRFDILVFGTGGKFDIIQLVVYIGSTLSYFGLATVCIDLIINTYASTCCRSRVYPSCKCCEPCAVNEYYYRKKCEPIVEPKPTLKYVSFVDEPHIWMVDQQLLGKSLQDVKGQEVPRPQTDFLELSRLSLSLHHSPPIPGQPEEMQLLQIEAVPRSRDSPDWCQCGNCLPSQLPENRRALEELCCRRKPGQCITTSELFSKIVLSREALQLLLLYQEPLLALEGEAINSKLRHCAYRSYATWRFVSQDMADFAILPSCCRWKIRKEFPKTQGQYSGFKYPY

[8] = target: T2, Sodium-dependent dopamine transporter; test: Inhibition of human dopamine transporter at 1 uM relative to control
P2X purinoceptor 7 [9] = target: T1, P2X purinoceptor 7; test: Antagonist activity at P2X7 receptor in human whole blood assessed as inhibition of BzATP-induced IL1beta release incubated 30 mins prior to BzATP-challenge measured after 1.5 hrs by ELISA
[10] = target: Sodium-dependent serotonin transporter (Homo sapiens, UniProt P31645); test: Displacement of [3H]-Citalopram from human SERT expressed in human HEK293 cells after 1 hr by scintillation counting analysis; assay type: cell-based
Chain of Sodium-dependent serotonin transporter (Homo sapiens, UniProt P31645) (P31645 whole entry): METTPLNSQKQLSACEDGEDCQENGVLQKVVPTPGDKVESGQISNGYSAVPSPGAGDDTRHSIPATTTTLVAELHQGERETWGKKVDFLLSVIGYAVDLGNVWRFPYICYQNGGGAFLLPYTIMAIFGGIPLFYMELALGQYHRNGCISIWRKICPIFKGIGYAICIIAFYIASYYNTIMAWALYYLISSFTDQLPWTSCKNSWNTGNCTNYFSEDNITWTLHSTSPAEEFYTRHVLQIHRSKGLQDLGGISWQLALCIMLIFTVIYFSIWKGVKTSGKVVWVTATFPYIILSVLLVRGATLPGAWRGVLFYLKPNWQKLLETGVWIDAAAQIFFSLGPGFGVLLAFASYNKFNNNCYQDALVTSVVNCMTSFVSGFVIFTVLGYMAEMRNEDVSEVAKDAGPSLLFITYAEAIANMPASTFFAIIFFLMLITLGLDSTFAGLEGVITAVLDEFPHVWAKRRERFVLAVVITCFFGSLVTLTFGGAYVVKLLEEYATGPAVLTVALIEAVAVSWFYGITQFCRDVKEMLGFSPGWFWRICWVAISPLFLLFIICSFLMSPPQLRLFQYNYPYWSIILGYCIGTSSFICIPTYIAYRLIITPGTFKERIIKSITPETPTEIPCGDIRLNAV

Rattus norvegicus [11] = organism: Rattus norvegicus; test: Ex-vivo SERT occupancy in Sprague-Dawley rat by autoradiographic analysis; assay type: functional
Rattus norvegicus [12] = test: Ex-vivo P2X7 receptor occupancy in sc dosed Sprague-Dawley rat brain assessed as inhibition of [3H]A804598 binding after 120 mins by autoradiographic analysis; assay type: functional
P2X purinoceptor 7 [13] = target: T1, P2X purinoceptor 7; test: Antagonist activity at human recombinant P2X7 receptor expressed in human 1321N1 cells assessed as inhibition of BzATP-induced Ca2+ flux after 30 mins by FLIPR assay; assay type: cell-based
P2X purinoceptor 7 [14] = target: T1, P2X purinoceptor 7; test: Displacement of [3H]-A804598 from human recombinant P2X7 receptor expressed in human 1321N1 cell membranes after 1 hr by […]
[15] = Protein binding in rat brain; assay type: ADME, tissue-based; conditions: brain tissue, read-out: PB (converted)
[16] = Apparent permeability from basolateral to apical side in human Caco2 cells at 1 uM after […] by LC/MS/MS analysis; assay type: ADME, cell-based; conditions: Caco-2
[17] = Extraction ratio in mouse liver microsomes at 1 uM by LC/MS/MS analysis; assay type: ADME, Microsome; conditions: read-out: ERH
[18] = Extraction ratio in human liver microsomes at 1 uM by LC/MS/MS analysis; assay type: ADME, Microsome; conditions: read-out: ERH
[19] = Solubility of the compound at pH 2; assay type: physicochemical; conditions: buffer
P2X purinoceptor 7 [20] = target: T5, P2X purinoceptor 7 (Mus musculus, UniProt Q9Z1M0); test: Antagonist activity at mouse P2X7 receptor assessed as inhibition of ATP-induced Ca2+ flux by FLIPR assay
T5 sequence (Q9Z1M0 whole entry): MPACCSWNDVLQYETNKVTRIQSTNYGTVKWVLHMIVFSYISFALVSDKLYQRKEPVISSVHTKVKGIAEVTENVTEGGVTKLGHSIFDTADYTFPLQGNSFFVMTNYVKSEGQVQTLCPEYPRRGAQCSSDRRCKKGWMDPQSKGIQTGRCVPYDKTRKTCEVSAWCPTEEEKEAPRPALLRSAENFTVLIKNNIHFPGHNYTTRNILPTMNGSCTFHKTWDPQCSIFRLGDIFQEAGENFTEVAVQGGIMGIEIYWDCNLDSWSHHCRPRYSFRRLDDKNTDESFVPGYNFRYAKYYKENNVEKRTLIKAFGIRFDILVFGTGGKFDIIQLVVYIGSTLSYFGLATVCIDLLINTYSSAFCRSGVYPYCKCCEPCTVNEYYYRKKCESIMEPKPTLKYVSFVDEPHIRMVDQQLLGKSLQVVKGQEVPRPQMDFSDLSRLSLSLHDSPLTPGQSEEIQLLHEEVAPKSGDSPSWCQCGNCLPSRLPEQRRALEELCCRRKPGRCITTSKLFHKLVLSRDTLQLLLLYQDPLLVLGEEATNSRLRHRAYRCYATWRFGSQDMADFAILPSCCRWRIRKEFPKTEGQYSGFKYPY

[21] = Inhibition of rat nACHR
P2X purinoceptor 7 [22] = target: T4, P2X purinoceptor 7; test: Antagonist activity at rat P2X7 receptor by radioligand binding assay
[23] = target: Sodium-dependent serotonin transporter (Rattus norvegicus, UniProt P31652); test: Displacement of [3H]-Citalopram from SERT in rat brain after 60 mins by scintillation counting analysis; assay type: tissue-based
Chain of Sodium-dependent serotonin transporter (Rattus norvegicus, UniProt P31652) (P31652 whole entry): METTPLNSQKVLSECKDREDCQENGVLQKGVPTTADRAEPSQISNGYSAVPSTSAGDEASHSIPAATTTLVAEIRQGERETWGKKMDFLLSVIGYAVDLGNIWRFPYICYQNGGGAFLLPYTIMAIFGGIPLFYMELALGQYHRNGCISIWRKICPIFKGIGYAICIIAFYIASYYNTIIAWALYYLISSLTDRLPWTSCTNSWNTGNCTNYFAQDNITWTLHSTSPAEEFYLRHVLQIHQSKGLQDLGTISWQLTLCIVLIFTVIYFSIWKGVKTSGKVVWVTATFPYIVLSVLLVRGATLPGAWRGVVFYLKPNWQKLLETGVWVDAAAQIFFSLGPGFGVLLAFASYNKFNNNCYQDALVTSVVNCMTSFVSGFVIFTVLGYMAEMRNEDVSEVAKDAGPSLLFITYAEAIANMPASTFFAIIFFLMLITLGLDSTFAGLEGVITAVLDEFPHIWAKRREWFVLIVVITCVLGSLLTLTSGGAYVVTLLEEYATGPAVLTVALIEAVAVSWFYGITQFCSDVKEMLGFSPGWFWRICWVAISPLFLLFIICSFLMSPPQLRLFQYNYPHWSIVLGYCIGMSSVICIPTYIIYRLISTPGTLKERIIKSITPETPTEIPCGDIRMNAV

Rattus norvegicus [24] = test: Ex-vivo P2X7 receptor occupancy in Sprague-Dawley rat brain assessed as inhibition of [3H]A804598 binding at 10 mg/kg, sc by autoradiographic analysis; assay type: functional, organism-based; set-up: dose 10 mg/kg
Procedure, shortened: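 Single subcutaneous dose given to rats; P2X7 occupancy in brain was assessed ex vivo by autoradiography at several times after dosing, with plasma and brain drug levels measured in parallel. n = 3 per time point, mean ± SEM.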

[25] = Plasma protein binding in human by equilibrium dialysis method; assay type: ADME, cell-free; conditions: read-out: PPB (converted)
[26] = Plasma protein binding in rat by equilibrium dialysis method; assay type: ADME, cell-free; conditions: read-out: PPB (converted)
[27] = Solubility of the compound at pH 7; assay type: physicochemical; conditions: buffer
Rattus norvegicus [28] = test: Ex-vivo P2X7 receptor occupancy in Sprague-Dawley rat brain assessed as inhibition of [3H]A804598 binding at 30 mg/kg, sc after 2 hrs by autoradiographic analysis relative to control; assay type: functional; conditions: route subcutaneous
Procedure, shortened: (§1)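 Rat brain P2X7 occupancy by ex vivo autoradiography after one 30 mg/kg subcutaneous dose, followed over time. Plasma and brain drug levels were measured at the same time points. n = 3 per time point, mean ± SEM.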

Rattus norvegicus [29] = test: Ex-vivo P2X7 receptor occupancy in sc dosed Sprague-Dawley rat brain assessed as inhibition of [3H]A804598 binding after 15 mins by autoradiographic analysis; assay type: functional
Rattus norvegicus [30] = test: Ex-vivo P2X7 receptor occupancy in Sprague-Dawley rat brain assessed as inhibition of [3H]A804598 binding at 30 mg/kg, sc by autoradiographic analysis; assay type: functional, organism-based; set-up: dose 30 mg/kg; procedure, shortened: as §1

SMILES	IC50 (P2X purinoceptor 7 [2]) [nM]	hepatic extraction ratio at 1 µM [4]	IC50 (P2X purinoceptor 7 [7]) [nM]	IC50 (P2X purinoceptor 7 [9]) [nM]	Ki (P2X purinoceptor 7 [14]) [nM]	fraction unbound [15]	hepatic extraction ratio at 1 µM [17]	hepatic extraction ratio at 1 µM [18]	solubility [19] [µM]	IC50 (P2X purinoceptor 7 [20]) [nM]	Ki (P2X purinoceptor 7 [22]) [nM]	Ki [23] [nM]	fraction unbound [25]	fraction unbound [26]	solubility [27] [µM]	also measured
CN1CCc2c(cccc2C(=O)NCC2(N3CCN(c4ccccc4)CC3)CCCCC2)C1	39.8	0.86	15.8	200	12.6	0.024	0.9	0.9	95 (≈ 42.4 µg/mL)	79.4	0.794	20	0.165	0.044	90 (≈ 40.2 µg/mL)	inhibition (Rattus norvegicus [1]): 54%; Papp A→B at 1 h, 1 µM [3]: 11 ×10⁻⁶ cm/s; IC50 [5]: 290 nM; inhibition [6]: 68%; inhibition [8]: 93%; Ki [10]: 15.8 nM; ED50 (Rattus norvegicus [11]): 24 mg/kg; ED50 (Rattus norvegicus [12]): 0.3 mg/kg; IC50 (P2X purinoceptor 7 [13]): 20 nM; Papp B→A at 1 µM [16]: 2.1 ×10⁻⁶ cm/s; IC50 [21]: 910 nM; Activity (Rattus norvegicus [24]): Active
O=C(NCC1(N2CCN(c3ccccc3)CC2)CCOCC1)c1cccnc1Sc1ccccc1	25.1	> 0.92	63.1	200	12.6	0.017	> 0.93	> 0.95	400 (≈ 195 µg/mL)	31.6	2	3160	0.022	0.029	31 (≈ 15.1 µg/mL)	Occ (Rattus norvegicus [28]): >50%; ED50 (Rattus norvegicus [29]): 2.5 mg/kg; Activity (Rattus norvegicus [30]): Active
